Data taken from ChEMBL document CHEMBL2046374, “Synthesis and biological evaluation of vinyl ether-containing azole derivatives as inhibitors of Trichophyton rubrum” (2012).
In brackets after ≈: the same amount, converted by molar mass.

Tested on: Trichophyton rubrum
Assay: Antifungal activity against Trichophyton rubrum incubated at 35 degC for 72 hrs by NCCLS based microbroth dilution method
Format: functional
Method in brief: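 Broth microdilution in 96-well plates per NCCLS; compounds dissolved in DMSO, serially diluted in growth medium, inoculated, incubated at 35 °C, read at 72 h for T. rubrum. MIC80 taken as first well with ~80% growth reduction versus drug-free well. Fluconazole, itraconazole, voriconazole, omoconazole and amphotericin B as positive controls. Tests run three times; mean of replicates reported.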

SMILES	MIC80 [µg/mL]
C[C@@H](c1ncncc1F)[C@](O)(Cn1cncn1)c1ccc(F)cc1F [VORICONAZOLE]	0.0625 (≈ 0.179 µM)
C/C(=C(/OCCCCOc1ccc(F)cc1)c1ccc(F)cc1F)n1cncn1.O=[N+]([O-])O	0.025
CCC(C)n1ncn(-c2ccc(N3CCN(c4ccc(OCC5COC(Cn6cncn6)(c6ccc(Cl)cc6Cl)O5)cc4)CC3)cc2)c1=O (stereo not given) [ITRACONAZOLE]	0.125 (≈ 0.177 µM)
C/C(=C(/OCCCCCOc1ccc(Cl)cc1)c1ccc(F)cc1F)n1cncn1.O=[N+]([O-])O	0.25
C/C(=C(/OCCCCOc1ccc(Cl)cc1)c1ccc(F)cc1F)n1cncn1.O=[N+]([O-])O	0.0625
C/C(=C(/OCCOc1ccc(Cl)cc1)c1ccc(F)cc1F)n1cncn1.O=[N+]([O-])O	0.2
C/C(=C(/OCCCOc1ccc(C)cc1)c1ccc(F)cc1F)n1cncn1.O=[N+]([O-])O	2.5
C/C(=C(/OCCCCCCOc1ccc(Cl)cc1)c1ccc(F)cc1F)n1cncn1.O=[N+]([O-])O	2.5
C/C(=C(/OCCCOc1ccc(Cl)cc1)c1ccc(F)cc1F)n1cncn1.O=[N+]([O-])O	0.125
C/C(=C(/OCCCCOc1cccc(Cl)c1)c1ccc(F)cc1F)n1cncn1.O=[N+]([O-])O	0.025
C/C(=C(/OCCCCOc1ccc(Br)cc1)c1ccc(F)cc1F)n1cncn1.O=[N+]([O-])O	0.05
OC(Cn1cncn1)(Cn1cncn1)c1ccc(F)cc1F [FLUCONAZOLE]	4 (≈ 13.1 µM)
C/C(=C(/OCCCCOc1ccccc1Cl)c1ccc(F)cc1F)n1cncn1.O=[N+]([O-])O	0.1
C[C@@H]1[C@H](O)[C@@H](C)/C=C/C=C/C=C/C=C/C=C/C=C/C=C/[C@H](O[C@@H]2O[C@H](C)[C@@H](O)[C@H](N)[C@@H]2O)C[C@@H]2O[C@](O)(C[C@@H](O)C[C@@H](O)[C@H](O)CC[C@@H](O)C[C@@H](O)CC(=O)O[C@H]1C)C[C@H](O)[C@H]2C(=O)O [AMPHOTERICIN B]	2 (≈ 2.16 µM)
C/C(=C(/OCCCOc1ccc(F)cc1)c1ccc(F)cc1F)n1cncn1.O=[N+]([O-])O	0.1
C/C(=C(/OCCOc1ccc(Cl)cc1)c1ccc(Cl)cc1Cl)n1ccnc1 [OMOCONAZOLE]	0.1 (≈ 0.236 µM)
C/C(=C(/OCCCOc1ccc(Br)cc1)c1ccc(F)cc1F)n1cncn1.O=[N+]([O-])O	0.25
C/C(=C(/OCCCCOc1ccc(Cl)cc1Cl)c1ccc(F)cc1F)n1cncn1.O=[N+]([O-])O	2
C/C(=C(/OCCCCOc1ccc(C)cc1)c1ccc(F)cc1F)n1cncn1.O=[N+]([O-])O	0.2
C/C(=C(/OCCCCOc1c(Cl)cc(Cl)cc1Cl)c1ccc(F)cc1F)n1cncn1.O=[N+]([O-])O	> 20
